What was measured:
Assay type in all cases: functional
[1] = system: Cooperia oncophora; assay: Anthelmintic efficacy against adult Cooperia oncopphora (C.o) in sheep at dose of 0.25 mg/kg administered orally; conditions: route oral
Outline: (§1)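 Lambs experimentally infected with mixed gastrointestinal nematodes (H. contortus, O. circumcincta, T. axei, T. colubriformis, C. oncophora, Oe. columbianum) were dosed orally, 1–3 sheep per dose. An untreated infected group of 6 was included, with worm burdens given as the geometric mean number of worms per lamb. Efficacy was scored against adult and, where listed, EL4 stages.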

[2] = system: Cooperia oncophora; assay: Anthelmintic efficacy against adult Cooperia oncopphora (C.o) in sheep at dose of 0.15 mg/kg administered orally; conditions: route oral; outline: as §1
[3] = system: Haemonchus contortus; assay: Anthelmintic efficacy against adult Haemonchus contortus (H.c) in sheep at dose of 0.15 mg/kg administered orally; conditions: route oral; outline: as §1
[4] = system: Haemonchus contortus; assay: Anthelmintic efficacy against adult Haemonchus contortus (H.c) in sheep at dose of 0.25 mg/kg administered orally; conditions: route oral; outline: as §1
[5] = system: Oesophagostomum columbianum; assay: Anthelmintic efficacy against Oseophagostomum columbianum (Oe. c) in sheep at dose of 0.15 mg/kg administered orally; conditions: route oral; outline: as §1
[6] = system: Oesophagostomum columbianum; assay: Anthelmintic efficacy against Oseophagostomum columbianum (Oe. c) in sheep at dose of 0.25 mg/kg administered orally; conditions: route oral; outline: as §1
[7] = system: Teladorsagia circumcincta; assay: Anthelmintic efficacy against immature (EL4) Ostertagia circumcincta (O. c) in sheep at dose of 0.15 mg/kg administered orally; 20-59%
[8] = system: Teladorsagia circumcincta; assay: Anthelmintic efficacy against adult (EL4) Ostertagia circumcincta (O. c) in sheep at dose of 0.15 mg/kg administered orally; conditions: route oral; outline: as §1
[9] = system: Teladorsagia circumcincta; assay: Anthelmintic efficacy against adult Ostertagia circumcincta (O. c) in sheep at dose of 0.25 mg/kg administered orally; conditions: route oral; outline: as §1
[10] = system: Trichostrongylus axei; assay: Anthelmintic efficacy against Trichostrongylus axei (T.a) in sheep at dose of 0.15 mg/kg administered orally; conditions: route oral; outline: as §1
[11] = system: Trichostrongylus axei; assay: Anthelmintic efficacy against Trichostrongylus axei (T.a) in sheep at dose of 0.25 mg/kg administered orally; conditions: route oral; outline: as §1
[12] = system: Trichostrongylus colubriformis; assay: Minimal dose necessary to eliminate > 83% of Trichostrongylus colubriformis infection in gerbils
[13] = system: Trichostrongylus colubriformis; assay: Anthelmintic efficacy against Trichostrongylus colubriformis (T.c) in sheep at dose of 0.15 mg/kg administered orally; conditions: route oral; outline: as §1
[14] = system: Trichostrongylus colubriformis; assay: Anthelmintic efficacy against Trichostrongylus colubriformis (T.c) in sheep at dose of 0.25 mg/kg administered orally; conditions: route oral; outline: as §1
[15] = system: Cooperia oncophora; assay: Anthelmintic efficacy against adult Cooperia oncopphora (C.o) in sheep at dose of 0.25 mg/kg administered orally; 60-89%; outline: as §1
[16] = system: Teladorsagia circumcincta; assay: Anthelmintic efficacy against adult Ostertagia circumcincta (O. c) in sheep at dose of 0.25 mg/kg administered orally; 60-89%; outline: as §1
[17] = system: Trichostrongylus axei; assay: Anthelmintic efficacy against Trichostrongylus axei (T.a) in sheep at dose of 0.25 mg/kg administered orally; 20-59%; outline: as §1
[18] = system: Trichostrongylus colubriformis; assay: Anthelmintic efficacy against Trichostrongylus colubriformis (T.c) in sheep at dose of 0.25 mg/kg administered orally; 60-89%; outline: as §1

Row | Structure (SMILES) | Efficacy [1] | Efficacy [2] | Efficacy [3] | Efficacy [4] | Efficacy [5] | Efficacy [6] | Efficacy [7] | Efficacy [8] | Efficacy [9] | Efficacy [10] | Efficacy [11] | Dose [12] | Efficacy [13] | Efficacy [14] | Efficacy [15] | Efficacy [16] | Efficacy [17] | Efficacy [18]
1 | CC[C@H](C)[C@H]1O[C@]2(C=C[C@@H]1C)C[C@@H]1C[C@@H](C/C=C(\C)[C@@H](O[C@H]3C[C@@H](OC)[C@@H](O[C@H]4C[C@@H](OC)[C@@H](OC(C)=O)[C@H](C)O4)[C@H](C)O3)[C@@H](C)/C=C/C=C3\CO[C@@H]4[C@H](OC(C)=O)C(C)=C[C@@H](C(=O)O1)[C@]34O)O2 | >90% | >90% | >90% | >90% | >90% | >90% | 20% | >90% | >90% | >90% | >90% | 0.25 mg/kg | >90% | >90% | – | – | – | –
2 | CC[C@H](C)[C@H]1O[C@]2(CC(OC(C)=O)[C@@H]1C)C[C@@H]1C[C@@H](C/C=C(\C)[C@@H](OC3CC(OC)C(OC4CC(OC)C(OC(C)=O)C(C)O4)C(C)O3)[C@@H](C)/C=C/C=C3\CO[C@@H]4[C@H](OC)C(C)=C[C@@H](C(=O)O1)[C@]34O)O2 (stereo partly specified) | – | – | – | >90% | – | >90% | – | – | – | – | – | 0.5 mg/kg | – | – | 60% | 60% | 20% | 60%

From ChEMBL document CHEMBL1122071, “Avermectin acyl derivatives with anthelmintic activity” (1982)
